Data set [1] in a line: Half life in mouse liver microsomes at 2.5 uL preincubated for 5 mins followed by NADPH addition and measured by LC-MS/MS analysis. It is filed as ADME, Microsome. (Liver microsomes are vesicles of endoplasmic reticulum, rich in cytochrome P450 enzymes.)
Data set [2] can be described thus: Intrinsic clearance in mouse liver microsomes at 2.5 uL preincubated for 5 mins followed by NADPH addition and measured by LC-MS/MS analysis. It is filed as ADME, Microsome. To be noted: read-out: CLH.
Data set [3] in a line: Selectivity ratio of MIC90 for inhibition of DprE1-mediated growth of Mycobacterium tuberculosis H37Rv to MIC90 for inhibition of DprE1-mediated growth of Mycobacterium tuberculosis CDC1551.
Data set [4] is described as follows: Protein binding in plasma (unknown origin) measured after 5 hrs by equilibrium dialysis method. It is filed as ADME, cell-free. Particulars: read-out: PPB (converted). For orientation: Equilibrium dialysis compares concentrations on both sides of a semipermeable membrane.
Data set [5] in a line: Selectivity ratio of MIC90 for inhibition of DprE1-mediated growth of Mycobacterium tuberculosis H37Rv to MIC90 for inhibition of DprE1-mediated growth of Mycobacterium tuberculosis Erdman.
Data set [6] is described as follows: Intrinsic clearance in human liver microsomes at 2.5 uL preincubated for 5 mins followed by NADPH addition and measured by LC-MS/MS analysis. Particulars: read-out: CLH. Format: ADME, Microsome.
Data set [7] can be described thus: Half life in […] microsomes at 2.5 uL preincubated for 5 mins followed by NADPH addition and measured by LC-MS/MS analysis. Format: ADME, Liver, Microsome.
A short description of data set [8]: Stability of the compound in plasma (unknown origin). Format: ADME, cell-free.
A short description of data set [9]: Kinetic aqueous solubility of the compound in pH 7.4 phosphate buffer incubated for 4.5 hrs under shaking condition by LC-MS/MS analysis. Particulars: read-out: Kinetic_solubility. Format: physicochemical. An outline of the steps:
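Kinetic solubility measured in phosphate-buffered saline at pH 7.4, with compound quantified by LC–MS/MS.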

The target of data set [10] is T1, Decaprenylphosphoryl-beta-D-ribose oxidase (Mycobacterium tuberculosis (strain ATCC 25618 / H37Rv)) (UniProt P9WJF1).
T1 sequence (whole entry): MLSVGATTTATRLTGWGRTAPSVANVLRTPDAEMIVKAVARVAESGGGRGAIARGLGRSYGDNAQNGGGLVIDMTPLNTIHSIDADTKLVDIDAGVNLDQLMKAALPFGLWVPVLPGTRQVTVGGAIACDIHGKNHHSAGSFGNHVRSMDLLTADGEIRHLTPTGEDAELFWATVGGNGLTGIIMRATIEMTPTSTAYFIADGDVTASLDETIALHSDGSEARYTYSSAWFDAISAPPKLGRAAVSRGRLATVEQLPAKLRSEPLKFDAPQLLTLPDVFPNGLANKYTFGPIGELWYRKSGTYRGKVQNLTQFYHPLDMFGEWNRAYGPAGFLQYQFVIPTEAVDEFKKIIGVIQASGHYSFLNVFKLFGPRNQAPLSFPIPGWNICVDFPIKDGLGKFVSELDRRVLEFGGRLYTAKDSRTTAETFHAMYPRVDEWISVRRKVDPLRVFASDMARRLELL
Description: Inhibition of Mycobacterium tuberculosis H37Rv DprE1 assessed as reduction in bacterial growth measured after 7 to 10 days by broth microdilution method. An outline of the steps: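 Whole-cell growth assay of M. tuberculosis H37Rv in 7H9 broth. MIC is taken as the lowest concentration giving complete inhibition of observable growth.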

The nature of data set [11]: Ratio of test compound kinetic aqueous solubility to PBTZ169 kinetic aqueous solubility. Format: physicochemical. To be noted: buffer.
The nature of data set [12]: AUC in specific pathogen free ICR mouse at 2 mg/kg, iv by LC/TSQ-MS analysis. Particulars: in vivo. Format: ADME, organism-based. Put shortly: (§1)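 ICR mice dosed once with compound, intravenously at 2 mg/kg or orally at 10 mg/kg. Plasma pharmacokinetic parameters derived per route: AUC, Cmax, clearance, mean residence time, Vd, terminal elimination half-life, and oral bioavailability from the p.o. versus i.v. comparison.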

Data set [13] is described as follows: Volume of distribution in specific pathogen free ICR mouse at 2 mg/kg, iv by LC/TSQ-MS analysis. Format: ADME, organism-based. Particulars: in vivo. Put shortly:
as §1

The nature of data set [14]: Oral bioavailability in specific pathogen free ICR mouse at 10 mg/kg by LC/TSQ-MS analysis. Format: ADME, organism-based. Particulars: in vivo. An outline of the steps:
as §1

Data set [15] can be described thus: Terminal half life in specific pathogen free ICR mouse at 2 mg/kg, iv by LC/TSQ-MS analysis. It is filed as ADME, organism-based. Particulars: in vivo, read-out: beta t1/2 (converted). An outline of the steps:
as §1

Data set [16] in a line: Mean residence time in specific pathogen free ICR mouse at 10 mg/kg, po by LC/TSQ-MS analysis. It is filed as ADME, organism-based. To be noted: in vivo. An outline of the steps: as §1
The nature of data set [17]: Cmax in specific pathogen free ICR mouse at 2 mg/kg, iv by LC/TSQ-MS analysis. Particulars: in vivo. More on the design: dose 2 mg/kg, route intravenous. Format: ADME, organism-based. An outline of the steps: as §1
Data set [18] in a line: Cmax in specific pathogen free ICR mouse at 10 mg/kg, po by LC/TSQ-MS analysis. Format: ADME, organism-based. More on the design: dose 10 mg/kg, route oral. To be noted: in vivo. An outline of the steps:
as §1

The nature of data set [19]: AUC in specific pathogen free ICR mouse at 10 mg/kg, po by LC/TSQ-MS analysis. Format: ADME, organism-based. To be noted: in vivo. An outline of the steps: as §1
Data set [20] is described as follows: Terminal half life in specific pathogen free ICR mouse at 10 mg/kg, po by LC/TSQ-MS analysis. It is filed as ADME, organism-based. Particulars: in vivo, read-out: beta t1/2 (converted). An outline of the steps:
as §1

Data set [21] in a line: Intrinsic clearance in specific pathogen free ICR mouse at 2 mg/kg, iv by LC/TSQ-MS analysis. It is filed as ADME, organism-based. To be noted: in vivo.
Data set [22] in a line: Mean residence time in specific pathogen free ICR mouse at 2 mg/kg, iv by LC/TSQ-MS analysis. It is filed as ADME, organism-based. Particulars: in vivo. Put shortly: as §1

Converted amounts (≈) assume the structure as drawn.

As for `O=c1nc(N2CCN(CC3CCCCC3)CC2)sc2c([N+](=O)[O-])cc(C(F)(F)F)cc12` [MACOZINONE], the results for the half-life in data set [1] and in [7] were 34.4 min and 43 min, respectively. The microsomal CLint is 20.1 µL/min/mg in data set [2] and 16.5 µL/min/mg in data set [6]. Moreover, the Selectivity ratio in data set [3] and in data set [5] was less than 4 in each case. In addition, in [4], the fraction unbound at 5 h was 0.001. Further, the Stability in [8] is on record as 88.7%. Further, the solubility kinetic at 4.5 h in data set [9] was less than 0.01 µg/mL. The MIC in data set [10] came out at 2 nM (≈ 0.000913 µg/mL).

In the case of `O=c1nc(N2C[C@H]3C[C@@H]2CN3CC2CCCCC2)sc2c([N+](=O)[O-])cc(C(F)(F)F)cc12`, the half-life in data set [1] was found to be 7.05 min; in [7] it was 26.6 min. The microsomal CLint in data set [2] came out at 98.4 µL/min/mg; in [6] it was 26.1 µL/min/mg. For the same compound, the Selectivity ratio in data set [3] and in [5] was less than 4 each time. Also, in data set [4], the fraction unbound at 5 h is 0.004. In addition, the Ratio in data set [11] is given as 1600. For the same compound, the Stability in data set [8] came to 81.9%. Moreover, the solubility kinetic at 4.5 h in data set [9] worked out at 14.6 µg/mL (≈ 31.2 µM). Besides, in [10], the MIC came out at 64 nM (≈ 0.03 µg/mL).

Usually AUC stands for concentration integrated over time. A high value points to high exposure. For orientation: Vd means the apparent volume that relates the amount in the body to the concentration in plasma or blood. A higher Vd goes with wide distribution into tissue. By bioavailability is commonly meant the share of a dose that reaches the circulation, judged against a reference dose that is usually intravenous. Usually MRT stands for the average time that molecules of a dose stay in the body. As a reminder, the Cmax is the peak of the concentration-time curve. Consider `O=c1nc(N2C[C@@H]3[C@H](C2)[C@H]3NCC2CCCCC2)sc2c([N+](=O)[O-])cc(C(F)(F)F)cc12`, for which the half-life in data set [1] was 65.2 min; in [15], 152 min; in data set [20], 131 min; in data set [7], 76.6 min. The microsomal CLint was determined as 10.6 µL/min/mg in [2] and 9.05 µL/min/mg in data set [6]. Moreover, the Selectivity ratio in data set [3] and in data set [5] was less than 4 each time. For the same compound, the fraction unbound at 5 h in [4] was 0.005. Also, the area under the curve (AUC) in data set [12] came to 576 ng·h/mL; in data set [19], 791 ng·h/mL. For the same compound, the Vd in data set [13] came to 12.8 L/kg. For the same compound, the bioavailability in data set [14] turned out to be 27.4%. Besides, the figures for the MRT in [16] and in [22] were 3.09 h and 2.24 h, respectively. In addition, the Cmax is 483 ng/mL in [17] and 195 ng/mL in data set [18]. In data set [21], this compound registered a CL of 58.2 mL/min/kg. The Stability in data set [8] was 91.4%. The solubility kinetic at 4.5 h in data set [9] worked out at 4.8 µg/mL (≈ 10.2 µM). In [10], the MIC came to 32 nM (≈ 0.015 µg/mL).

Turning to `O=c1nc(N2CCC3(CCN(CC4CCCCC4)C3)CC2)sc2c([N+](=O)[O-])cc(C(F)(F)F)cc12`, the Selectivity ratio in data set [3] and in [5] was less than 4 throughout. In addition, the MIC in data set [10] worked out at 128 nM (≈ 0.0654 µg/mL).

For the compound `O=c1nc(N2CCC3(CC2)CN(CC2CCCCC2)C3)sc2c([N+](=O)[O-])cc(C(F)(F)F)cc12`, the Selectivity ratio in data set [3] and in data set [5] was less than 4 each time. Also, in [10], the MIC amounted to 512 nM (≈ 0.254 µg/mL).

For the compound `O=c1nc(N2[C@@H]3C[C@H]2CN(CC2CCCCC2)C3)sc2c([N+](=O)[O-])cc(C(F)(F)F)cc12`, the Selectivity ratio in [3] and in [5] was less than 4 in each case. In addition, the MIC in [10] was determined as 128 nM (≈ 0.06 µg/mL).

Regarding `O=c1nc(N2CC3CCC2CN3CC2CCCCC2)sc2c([N+](=O)[O-])cc(C(F)(F)F)cc12` (stereo unspecified), the half-life in data set [1] was determined as 27.3 min; in data set [7], 30.6 min. For the same compound, the results for the microsomal CLint in [2] and in data set [6] were 25.4 µL/min/mg and 22.7 µL/min/mg, respectively. Besides, the Selectivity ratio in [3] and in [5] was less than 4 throughout. Further, in [4], the fraction unbound at 5 h is 0.001. In data set [8], this compound gave a Stability of 102%. Further, the solubility kinetic at 4.5 h in data set [9] is less than 0.029 µg/mL. Also, the MIC in [10] worked out at 32 nM (≈ 0.0154 µg/mL).

For `O=c1nc(N2CC3(CN(CC4CCCCC4)C3)C2)sc2c([N+](=O)[O-])cc(C(F)(F)F)cc12`, the Selectivity ratio in data set [3] and in data set [5] was less than 4 each time. The MIC in [10] was 256 nM (≈ 0.12 µg/mL).

`O=c1nc(N2CCC3(CC2)CC3)sc2c([N+](=O)[O-])cc(C(F)(F)F)cc12`: the half-life in [1] turned out to be 8.33 min; in [7], 43 min. The microsomal CLint worked out at 83.3 µL/min/mg in [2] and 16.1 µL/min/mg in data set [6]. The Selectivity ratio in data set [3] and in [5] was less than 4 each time. For the same compound, the fraction unbound at 5 h in [4] is 0.006. Besides, in data set [8], the Stability was determined as 93.3%. Besides, in data set [9], the solubility kinetic at 4.5 h was 0.3 µg/mL (≈ 0.778 µM). The MIC in data set [10] turned out to be 16 nM (≈ 0.00617 µg/mL).

As to `O=c1nc(N2CC3(CCN(CC4CCCCC4)CC3)C2)sc2c([N+](=O)[O-])cc(C(F)(F)F)cc12`, the Selectivity ratio in [3] and in data set [5] was less than 4 in each case. In addition, the MIC in data set [10] stood at 1020 nM (≈ 0.508 µg/mL).

For the compound `O=c1nc(N2CCC3(CCN(CC4CCCCC4)C3)C2)sc2c([N+](=O)[O-])cc(C(F)(F)F)cc12` (stereo unspecified), the Selectivity ratio in [3] and in data set [5] was less than 4 each time. The MIC in data set [10] was 256 nM (≈ 0.127 µg/mL).

With `O=c1nc(N2C[C@H]3C[C@@H](C2)N3CC2CCCCC2)sc2c([N+](=O)[O-])cc(C(F)(F)F)cc12`, the Selectivity ratio in [3] and in data set [5] was less than 4 throughout. Further, the MIC in data set [10] is 128 nM (≈ 0.06 µg/mL).

With `O=c1nc(N2CCCC3(CCCCN3CC3CCCCC3)C2)sc2c([N+](=O)[O-])cc(C(F)(F)F)cc12` (stereo unspecified), the Selectivity ratio in data set [3] and in [5] was less than 4 each time. Besides, the MIC in data set [10] worked out at 1020 nM (≈ 0.537 µg/mL).

The values are drawn from ChEMBL document CHEMBL4400578, “Spirocyclic and Bicyclic 8-Nitrobenzothiazinones for Tuberculosis with Improved Physicochemical and Pharmacokinetic Properties” (ACS Med Chem Lett, 2019).
